Measurements from ChEMBL document CHEMBL4376835, “Discovery of Nonpungent Transient Receptor Potential Vanilloid 1 (TRPV1) Agonist as Strong Topical Analgesic” (J Med Chem, 2020).
The source made the active and inactive calls.

Assays:
[1] = biological target: T1, Transient receptor potential cation channel subfamily V member 1 (Homo sapiens, UniProt Q8NER1); assay: Agonist activity at human TRPV1 expressed in CHO cells assessed as increase in 45Ca2+ uptake incubated for 5 mins by liquid scintillation counting method; type: cell-based
Summary of the method: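 Human or rat TRPV1 heterologously expressed in CHO cells; agonism read as 45Ca2+ uptake, run as previously described. Values are the mean of at least three experiments.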

[2] = biological target: T1, Transient receptor potential cation channel subfamily V member 1; assay: Potency index, ratio of Ki of capsaicin to Ki for displacement of [3H]RTX from human TRPV1 expressed in CHO cells incubated for 60 mins by scintillation counting method; type: cell-based
[3] = biological target: Transient receptor potential cation channel subfamily V member 1 (Rattus norvegicus) (UniProt O35433); assay: Potency index, ratio of Ki of capsaicin to Ki for displacement of [3H]RTX from rat TRPV1 expressed in CHO cells incubated for 60 mins by scintillation counting method; type: cell-based
[4] = biological target: T1, Transient receptor potential cation channel subfamily V member 1; assay: Partial agonist activity at human TRPV1 expressed in CHO cells assessed as maximal increase in 45Ca2+ uptake incubated for 5 mins by liquid scintillation counting method relative to capsaicin; type: cell-based
Summary of the method: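 Human or rat TRPV1 heterologously expressed in CHO cells; functional agonism read as 45Ca2+ uptake. Values are means of at least three experiments.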

[5] = biological target: T1, Transient receptor potential cation channel subfamily V member 1; assay: Potency index, ratio of EC50 of capsaicin to EC50 of compound for agonist activity at human TRPV1 expressed in CHO cells assessed as increase in 45Ca2+ uptake incubated for 5 mins by liquid scintillation counting method; type: cell-based
[6] = biological target: T1, Transient receptor potential cation channel subfamily V member 1; assay: Potency index, ratio of EC50 of zu-capsaicin to EC50 of compound for agonist activity at human TRPV1 expressed in CHO cells assessed as increase in 45Ca2+ uptake incubated for 5 mins by liquid scintillation counting method; type: cell-based
[7] = biological target: T1, Transient receptor potential cation channel subfamily V member 1; assay: Agonist activity at human TRPV1 expressed in HEK293 cells assessed as increase in calcium influx at 0.3 to 30 uM incubated for 1 min by Fluo-4-AM dye based FLIPR assay; type: cell-based
Summary of the method: (§1)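 Cells individually transfected with a single TRP channel (TRPV1, hTRPA1, mTRPA1, mTRPV3 or mTRPM8). Intracellular calcium influx recorded by FLIPR after the test compound was applied. Each cell type was also challenged with an agonist suited to its own TRP channel.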

[8] = biological target: Transient receptor potential cation channel subfamily A member 1 (Homo sapiens) (UniProt O75762); assay: Agonist activity at human TRPA1 expressed in HEK293 cells assessed as increase in calcium influx at 0.3 to 30 uM incubated for 1 min by Fluo-4-AM dye based FLIPR assay; type: cell-based; summary of the method: as §1
[9] = biological target: Transient receptor potential cation channel subfamily M member 8 (Mus musculus) (UniProt Q8R4D5); assay: Agonist activity at mouse TRPM8 expressed in HEK293 cells assessed as increase in calcium influx at 0.3 to 30 uM incubated for 1 min by Fluo-4-AM dye based FLIPR assay; type: cell-based; summary of the method: as §1
Rattus norvegicus = assay: Analgesic activity in ip dosed L5/L6 spinal nerve ligation-induced neuropathic pain Sprague-Dawley rat model assessed as increase in paw withdrawal threshold in response to von frey filament compound administered at day 14 after ligation and measured up to 1.5 hrs after drug dosing by up and down method; type: functional
Summary of the method: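 Rat spinal nerve ligation model of neuropathic pain. Compound was given i.p. at 1, 2, 5 or 10 mg/kg; a gabapentin 65 mg/kg i.p. arm and a saline i.p. arm were run alongside. Von Frey withdrawal thresholds were taken pre-surgery and on days 1, 7 and 14, then at 0.5, 1 and 1.5 h post-dose. Mean±SEM, n=7-8.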

Mus musculus [10] = assay: Induction of hypothermia in ICR mouse assessed as decrease in body temperature at 0.5 mg/kg, ip coadministered with capsaicin and measured for 7 hrs; type: functional, organism-based
Mus musculus [11] = assay: Analgesic activity in ip dosed formalin-induced nociception ICR mouse model assessed as reduction in pain behaviour by measuring less licking of formalin injected hind paw pretreated with compound 30 mins prior to formalin induction measured during first phase (0-5 mins after formalin injection) by formalin test; type: functional
Summary of the method: (§2)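 Mice were dosed i.p. with 0.1–10 mg/kg, with vehicle and gabapentin (50, 100 mg/kg i.p.) arms. 2% formalin was injected into the dorsal hindpaw, and paw-licking time was recorded for the first phase (5 min) and the second phase (20–30 min). ED50 was taken from the dose–response. Mean±SEM, n=8.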

Mus musculus [12] = assay: Analgesic activity in ip dosed formalin-induced nociception ICR mouse model assessed as reduction in pain behaviour by measuring less licking of formalin injected hind paw pretreated with compound 30 mins prior to formalin induction measured during second phase (20-30 mins after formalin injection) by formalin test; type: functional; summary of the method: as §2
Mus musculus [13] = assay: Analgesic activity against formalin-induced nociception ICR mouse model assessed as reduction in pain behaviour by measuring less licking of formalin injected hind paw at 1 mg/kg, ip pretreated with compound 30 mins prior to formalin induction measured during second phase (20-30 mins after formalin injection) by formalin test; type: functional; summary of the method: as §2
Mus musculus [14] = assay: Antiallodynic activity against capsaicin-induced mechanical allodynia ICR mouse model assessed as inhibition of mechanical hyperalgesia administered topically 30 mins before capsaicin injection and measured over 5 mins; type: functional, organism-based
[15] = Systemic drug absorption in porcine skin assessed as drug accumulation in acceptor Franz cell applied topically as carbopol-gel with 1% formulation measured for 8 hrs by Franz diffusion cell based in vitro transdermal delivery test; type: ADME, tissue-based, Sus scrofa, Zone of skin; conditions: pig
[16] = Toxicity in Sprague-Dawley rat assessed as pathological problems administered topically daily for 4 weeks; conditions: in vivo, topical_or_ocular, 672 h
Summary of the method: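 Rats given daily topical application for 4 weeks, then examined for pathological findings.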

[17] = Genotoxicity in CHL/IU cells by chromosomal aberration assay; type: toxicity, cell-based, Cricetulus griseus; conditions: chinese hamster
[18] = Genotoxicity in ip dosed rat by micronucleus assay; type: toxicity, organism-based; conditions: in vivo
[19] = biological target: Transient receptor potential cation channel subfamily V member 1 (Rattus norvegicus) (UniProt O35433); assay: Agonist activity at rat TRPV1 expressed in HEK293 cells assessed as increase in calcium influx at 0.3 to 30 uM incubated for 1 min by Fluo-4-AM dye based FLIPR assay; type: cell-based; summary of the method: as §1
[20] = Genotoxicity in Salmonella typhimurium TA97 incubated for 48 hrs by Ames test; type: toxicity; conditions: salmonella enterica subsp. enterica serovar typhimurium
[21] = Genotoxicity in Salmonella typhimurium TA98 incubated for 48 hrs by Ames test; type: toxicity; conditions: salmonella enterica subsp. enterica serovar typhimurium
[22] = Genotoxicity in Salmonella typhimurium TA102 incubated for 48 hrs by Ames test; type: toxicity; conditions: salmonella enterica subsp. enterica serovar typhimurium
[23] = Genotoxicity in Salmonella typhimurium TA104 incubated for 48 hrs by Ames test; type: toxicity; conditions: salmonella enterica subsp. enterica serovar typhimurium
[24] = Genotoxicity in Salmonella typhimurium TA1538 incubated for 48 hrs by Ames test; type: toxicity; conditions: salmonella enterica subsp. enterica serovar typhimurium
[25] = Genotoxicity in CHO-WBLT cells assessed as chromosomal aberration incubated for 6 hrs in presence of rat S9 by laser scan cytometry; type: toxicity, subcellular, Cricetulus griseus; conditions: chinese hamster, s9, 6 h
[26] = Genotoxicity in Salmonella typhimurium TA98 incubated for 48 hrs in presence of rat S9 by Ames test; type: toxicity, subcellular; conditions: salmonella enterica subsp. enterica serovar typhimurium, s9, 48 h
[27] = Genotoxicity in Salmonella typhimurium TA100 incubated for 48 hrs in presence of rat S9 by Ames test; type: toxicity, subcellular; conditions: salmonella enterica subsp. enterica serovar typhimurium, s9, 48 h
[28] = Genotoxicity in Salmonella typhimurium TA104 incubated for 48 hrs in presence of rat S9 by Ames test; type: toxicity, subcellular; conditions: salmonella enterica subsp. enterica serovar typhimurium, s9, 48 h
[29] = Genotoxicity in Salmonella typhimurium TA1537 incubated for 48 hrs in presence of rat S9 by Ames test; type: toxicity, subcellular; conditions: salmonella enterica subsp. enterica serovar typhimurium, s9, 48 h

T1 sequence (Q8NER1 whole entry): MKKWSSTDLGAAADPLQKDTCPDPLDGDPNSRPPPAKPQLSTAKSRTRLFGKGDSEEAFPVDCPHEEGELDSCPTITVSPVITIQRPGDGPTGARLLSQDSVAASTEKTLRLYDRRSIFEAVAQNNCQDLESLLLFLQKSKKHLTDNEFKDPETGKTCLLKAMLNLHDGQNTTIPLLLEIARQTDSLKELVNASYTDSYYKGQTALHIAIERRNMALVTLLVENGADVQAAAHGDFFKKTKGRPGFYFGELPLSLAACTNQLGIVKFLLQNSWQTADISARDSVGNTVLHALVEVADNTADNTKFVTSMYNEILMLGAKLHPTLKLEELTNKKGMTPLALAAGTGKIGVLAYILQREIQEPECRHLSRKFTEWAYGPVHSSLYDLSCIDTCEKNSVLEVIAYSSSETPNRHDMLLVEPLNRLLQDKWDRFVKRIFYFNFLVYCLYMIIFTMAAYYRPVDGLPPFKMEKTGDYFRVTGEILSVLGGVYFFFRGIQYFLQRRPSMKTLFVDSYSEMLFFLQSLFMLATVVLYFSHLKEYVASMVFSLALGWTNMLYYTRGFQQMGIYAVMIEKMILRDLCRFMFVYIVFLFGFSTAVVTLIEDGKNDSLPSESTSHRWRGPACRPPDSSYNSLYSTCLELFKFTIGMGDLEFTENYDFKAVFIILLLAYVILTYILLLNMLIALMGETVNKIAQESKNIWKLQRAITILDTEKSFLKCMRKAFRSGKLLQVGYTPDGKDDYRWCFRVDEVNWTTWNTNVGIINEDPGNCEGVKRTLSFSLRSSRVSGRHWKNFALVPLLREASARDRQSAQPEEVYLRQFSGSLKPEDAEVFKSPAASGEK
Transient receptor potential cation channel subfamily V member 1 (Rattus norvegicus), sequence (O35433 whole entry): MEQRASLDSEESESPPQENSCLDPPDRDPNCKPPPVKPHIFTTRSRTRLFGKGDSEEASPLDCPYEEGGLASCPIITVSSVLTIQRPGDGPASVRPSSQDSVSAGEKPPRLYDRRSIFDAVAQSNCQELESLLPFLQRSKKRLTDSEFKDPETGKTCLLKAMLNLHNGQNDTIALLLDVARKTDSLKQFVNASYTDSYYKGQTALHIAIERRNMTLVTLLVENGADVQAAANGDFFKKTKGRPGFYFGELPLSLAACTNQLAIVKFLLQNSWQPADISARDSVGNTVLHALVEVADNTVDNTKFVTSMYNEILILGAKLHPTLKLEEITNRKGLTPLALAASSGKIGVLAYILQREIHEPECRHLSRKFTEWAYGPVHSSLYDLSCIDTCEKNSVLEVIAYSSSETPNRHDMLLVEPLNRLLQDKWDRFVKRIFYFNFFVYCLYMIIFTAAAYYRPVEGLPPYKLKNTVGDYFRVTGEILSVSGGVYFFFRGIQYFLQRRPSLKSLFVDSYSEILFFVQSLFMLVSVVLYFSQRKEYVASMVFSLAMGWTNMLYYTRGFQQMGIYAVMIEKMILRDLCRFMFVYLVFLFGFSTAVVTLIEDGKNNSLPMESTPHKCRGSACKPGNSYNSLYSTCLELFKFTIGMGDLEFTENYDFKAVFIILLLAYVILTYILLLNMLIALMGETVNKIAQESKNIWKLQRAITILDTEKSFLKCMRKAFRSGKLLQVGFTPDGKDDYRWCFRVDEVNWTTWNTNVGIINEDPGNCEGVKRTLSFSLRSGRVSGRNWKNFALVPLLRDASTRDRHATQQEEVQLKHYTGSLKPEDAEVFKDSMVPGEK
Transient receptor potential cation channel subfamily A member 1 (Homo sapiens), sequence (O75762 whole entry): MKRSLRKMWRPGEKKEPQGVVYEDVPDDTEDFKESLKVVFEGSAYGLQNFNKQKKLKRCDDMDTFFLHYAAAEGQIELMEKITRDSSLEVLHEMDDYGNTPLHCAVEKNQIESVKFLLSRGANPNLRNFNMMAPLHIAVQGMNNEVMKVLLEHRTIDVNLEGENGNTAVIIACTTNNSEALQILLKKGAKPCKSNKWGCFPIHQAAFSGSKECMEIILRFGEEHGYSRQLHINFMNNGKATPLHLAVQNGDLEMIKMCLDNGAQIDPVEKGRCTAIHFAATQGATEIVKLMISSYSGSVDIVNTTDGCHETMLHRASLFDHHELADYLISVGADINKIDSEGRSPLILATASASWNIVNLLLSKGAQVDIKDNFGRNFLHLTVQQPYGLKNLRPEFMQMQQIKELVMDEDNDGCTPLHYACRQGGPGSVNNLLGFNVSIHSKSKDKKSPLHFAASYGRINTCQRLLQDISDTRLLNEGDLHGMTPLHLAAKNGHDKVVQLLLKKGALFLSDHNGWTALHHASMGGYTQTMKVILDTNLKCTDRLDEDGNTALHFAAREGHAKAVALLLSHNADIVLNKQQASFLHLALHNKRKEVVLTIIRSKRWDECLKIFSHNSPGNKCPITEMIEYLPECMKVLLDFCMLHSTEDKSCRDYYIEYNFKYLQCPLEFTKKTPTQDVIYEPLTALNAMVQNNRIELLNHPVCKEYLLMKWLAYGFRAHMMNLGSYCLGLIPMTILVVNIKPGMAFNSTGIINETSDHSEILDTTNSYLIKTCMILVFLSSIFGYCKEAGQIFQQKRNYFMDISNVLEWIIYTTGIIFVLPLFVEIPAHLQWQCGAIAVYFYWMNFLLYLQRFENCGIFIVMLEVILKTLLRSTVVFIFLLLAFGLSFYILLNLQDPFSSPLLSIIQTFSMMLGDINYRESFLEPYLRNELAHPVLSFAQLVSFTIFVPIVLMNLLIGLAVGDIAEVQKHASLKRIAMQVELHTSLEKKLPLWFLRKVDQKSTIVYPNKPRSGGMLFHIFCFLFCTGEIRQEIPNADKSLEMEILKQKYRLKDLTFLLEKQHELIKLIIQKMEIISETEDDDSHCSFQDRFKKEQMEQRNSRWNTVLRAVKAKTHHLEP
Transient receptor potential cation channel subfamily M member 8 (Mus musculus), sequence (Q8R4D5 whole entry): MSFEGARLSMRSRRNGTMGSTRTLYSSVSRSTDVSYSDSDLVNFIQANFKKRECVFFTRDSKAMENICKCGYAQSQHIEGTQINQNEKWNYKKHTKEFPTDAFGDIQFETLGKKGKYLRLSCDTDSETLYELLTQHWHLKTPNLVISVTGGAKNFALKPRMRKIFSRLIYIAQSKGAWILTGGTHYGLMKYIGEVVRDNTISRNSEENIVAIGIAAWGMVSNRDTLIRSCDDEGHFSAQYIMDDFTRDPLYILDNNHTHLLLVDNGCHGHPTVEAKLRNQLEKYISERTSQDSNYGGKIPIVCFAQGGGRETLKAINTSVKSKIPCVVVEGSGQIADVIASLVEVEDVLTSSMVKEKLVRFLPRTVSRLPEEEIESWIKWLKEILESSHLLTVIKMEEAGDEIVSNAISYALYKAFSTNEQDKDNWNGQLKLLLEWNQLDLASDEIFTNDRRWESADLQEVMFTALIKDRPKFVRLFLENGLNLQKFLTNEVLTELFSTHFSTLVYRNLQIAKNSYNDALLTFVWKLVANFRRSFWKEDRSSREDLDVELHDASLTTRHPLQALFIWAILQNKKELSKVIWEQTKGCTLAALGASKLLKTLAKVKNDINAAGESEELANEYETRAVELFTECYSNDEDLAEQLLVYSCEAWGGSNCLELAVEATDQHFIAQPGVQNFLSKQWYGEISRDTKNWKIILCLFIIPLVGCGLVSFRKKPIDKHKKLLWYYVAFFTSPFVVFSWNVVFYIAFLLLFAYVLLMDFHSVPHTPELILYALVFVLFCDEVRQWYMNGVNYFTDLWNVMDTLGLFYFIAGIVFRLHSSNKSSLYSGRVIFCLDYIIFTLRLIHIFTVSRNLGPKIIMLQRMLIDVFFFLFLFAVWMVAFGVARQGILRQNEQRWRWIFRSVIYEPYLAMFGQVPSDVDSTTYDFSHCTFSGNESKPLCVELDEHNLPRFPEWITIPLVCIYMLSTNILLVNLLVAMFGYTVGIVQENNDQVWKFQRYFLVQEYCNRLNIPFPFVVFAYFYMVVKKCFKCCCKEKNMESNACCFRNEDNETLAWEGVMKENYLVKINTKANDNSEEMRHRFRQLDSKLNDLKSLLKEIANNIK

CC(C)(C)c1nc(-c2cccc(Cl)c2)c(CNC(=O)Nc2ccc(CO)c(F)c2)s1
EC50 [1]: 5.05 nM
Ratio Ki [2]: 80
Ratio Ki [3]: 80
Activity [4]: 50 to 60%
Ratio EC50 [5]: 5
Ratio EC50 [6]: 5
Activity [7]: Active
Activity [8]: inactive
Activity [9]: inactive
Activity (Rattus norvegicus): Dose-dependent effect
ED50 (Rattus norvegicus): 0.5 to 2 mg/kg
Activity (Mus musculus [10]): Active
Activity (Mus musculus [11]): Dose-dependent effect
ED50 (Mus musculus [11]): 0.79 mg/kg
Activity (Mus musculus [12]): Dose-dependent effect
ED50 (Mus musculus [12]): 0.16 mg/kg
MPE (Mus musculus [13]): 100%
Activity (Mus musculus [14]): Dose-dependent effect
Drug absorption [15]: Not Active
Activity [16]: Non-Toxic
Activity [17]: Non-Toxic
Activity [18]: Non-Toxic
Activity [19]: Active
Activity [20]: Non-Toxic
Activity [21]: Non-Toxic
Activity [22]: Non-Toxic
Activity [23]: Non-Toxic
Activity [24]: Non-Toxic
Activity [25]: Non-Toxic
Activity [26]: Non-Toxic
Activity [27]: Non-Toxic
Activity [28]: Non-Toxic
Activity [29]: Non-Toxic
